Screening results deposited in PubChem BioAssay by several laboratories.
The sample as a whole holds a higher share of hits than the screen did.
T cruzi inh = blocks replication of Trypanosoma cruzi. inhibition, % (test concentration not listed). T. cruzi beta-gal in NIH3T3, luminescence, 90 h. AID 1885. hit rate 1.4% among 300,000;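 active = mean inhibition across valid replicates above about 55%, limit read from the data; inconclusive = mean below that limit but half or more replicates reach it; inactive = mean below it, under half of replicates reach it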;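 note: signal also drops with host cell toxicity which is not excluded here; higher percent means less beta-gal luminescence so fewer parasites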
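System: mouse NIH/3T3 fibroblasts infected with β-gal-expressing T. cruzi Tulahuen C4 / Input: NIH/3T3 cells, 5,000 per well / Buffer or medium: Low-serum DMEM with 2% FBS / Probe or stimulus: 5000 reporter trypomastigotes per well / Schedule: ≥90 h infection period, 3 h prior cell attachment / Measured by: GalScreen luminescence, 60 min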
L major viab = inhibitors of Leishmania major promastigote growth; hit rate 9% among 200,000; Leishmania major promastigotes, resazurin fluorescence viability; inhibition, % at 10 µM; in the data active = inhibition above about 50%;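 note: promastigotes grown with compound for 44 hours at 28 °C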
PolyA inhibitor = yeast polyadenylation inhibition; hit rate 0.02% among 300,000; AID 1875; activity score, % at 12 µM; S. cerevisiae SKY197-pL101 polyadenylation reporter, beta-gal luminescence; efflux-impaired pdr1/pdr3 knockout yeast; score 100 = 6 SD above DMSO;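 active = lowest replicate activity score at least 50, where 100 means six control SD above control mean; inconclusive = lowest score under 50 but half or more replicates reach 50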;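 note: yeast exposed to compound for 9 h at 30 °C; higher score means more reporter readthrough which indicates perturbed polyadenylation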
NALP3 yeast inh = NALP3 inhibition in yeast. hit rate 0.39% among 330,000. inhibition, % at 10 µM. Yeast reconstituted NLRP3/ASC/caspase-1, beta-gal luminescence, 24 h;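 active = inhibition of 50% or more; inactive = inhibition below 50%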
Calb FLC = C. albicans growth modulation with fluconazole; C. albicans CaCi-2 + fluconazole, Alamar Blue growth, 48 h; growth inhibition, % (test concentration not listed); hit rate 0.57% among 300,000; AID 1979;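 active = growth inhibition above about 58% in most replicates, limit read from the data, passing the limit was not always enough; inconclusive = exactly half the replicates above a set limit; inactive = most replicates below a set limit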;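 note: all wells also contain fluconazole at 8 µg/ml as a sub-toxic cotreatment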
NALP1 inh = inhibitors of NALP1 inflammasome in yeast | S. cerevisiae NALP1/ASC/caspase-1 growth, X-gal OD620, 72 h | inhibition, % at 10 µM | hit rate 0.61% among 280,000 | AID 2071; in the data active = inhibition mostly above about 24%, no sharp cut-off; inactive = mostly below about 32%
Hits are given with their value; 0 = inactive; ? = inconclusive; - = no result given.

SMILES	T cruzi inh	L major viab	PolyA inhibitor	NALP3 yeast inh	Calb FLC	NALP1 inh
CN1CC(C(=O)c2ccc(Cl)cc2)C(c2ccc(Cl)cc2Cl)C1 (stereo unspecified)	0	-	0	0	0	0
COc1ccc2oc3c(c2c1)NC(=O)CN=C3c1ccccc1	0	0	0	0	0	22.9
COc1cc(C)cc(CN2CC=C(c3ccccc3)CC2)c1O	0	65	0	0	0	0
O=c1[nH]c(=S)n(Cc2ccc(F)cc2)c(O)c1C=NCc1ccc2c(c1)OCO2	0	-	0	0	0	-
COc1ccc(CNCCc2c(C)[nH]c3ccc(OC(F)(F)F)cc23)c(OC)c1	58.7	-	0	0	0	0
CCC(C(=O)N1C[C@H]2C[C@@H](C1)c1cccc(=O)n1C2)c1ccccc1 (stereo partly specified)	0	-	0	0	0	0
Cc1ccccc1C(O)(Cc1ccccc1)C1CN2CCC1CC2 (stereo unspecified)	0	98.2	0	0	0	0
CN(C(=O)CNC(=O)OCc1ccccc1)c1ccc(Br)cc1C(=O)c1ccccc1Cl	0	0	0	0	0	0
COc1cccc(C(=O)C2CCCN(Cc3cccc4c3OCO4)C2)c1 (stereo unspecified)	0	0	0	0	107.8	0
COc1ccccc1CN1CCN(Cc2ccc(Cl)cc2)CC1	58	0	0	0	?	0
CN(Cc1ccccc1)Cc1ccccc1OC(=O)N(C)C	0	0	0	0	0	0
COC(=O)C1=C(c2cc3ccccc3o2)C[C@@H]2CC[C@H]1N2C(=O)NCc1ccco1	0	-	0	0	0	-
CCN(CC)CCCOC(=O)C(OC(C)C)(c1ccccc1)c1ccccc1	0	89	0	0	0	0
COc1ccccc1NC(=O)COC(=O)c1cn(C)c2ccccc12	-	-	-	0	-	-
CC12CN3CC(C)(CN(C1)C3c1cccnc1)C2=O (stereo unspecified)	0	0	0	0	0	0
CNC(=S)N1CCn2cccc2C1c1cccnc1 (stereo unspecified)	0	68	0	0	0	0
COc1cccc(C(=O)C2CCCN(Cc3ccc4nonc4c3)C2)c1 (stereo unspecified)	0	88.7	0	0	0	0
C=CCn1c(O)c(/C(CC)=N/NC(=S)Nc2ccccc2)c(=O)[nH]c1=O	0	-	0	0	0	0
Cc1nn(-c2ccccc2)c2c1C(c1ccc3c(c1)OCO3)SCC(=O)N2 (stereo unspecified)	0	99	0	0	0	0
CCCCCn1c(=O)c(C(=O)NCc2ccncc2)c(O)c2ccccc21	0	0	0	0	84	0
CCCCCn1c(=O)c(C(=O)Nc2ccccn2)c(O)c2ccccc21	0	-	0	0	0	0
CCNc1cc(N2CCNCC2)ccc1[N+](=O)[O-]	0	0	0	0	0	0
CN(C/N=C(\N)N[N+](=O)[O-])S(=O)(=O)c1ccccc1	0	0	0	0	0	0
CCOc1ccc(Br)c(C2(O)CC(C)N(C)CC2C)c1 (stereo unspecified)	0	83.2	0	0	0	0
CNC(=O)O/N=C(\C)Cc1nnn(-c2cc(C)on2)n1	0	-	0	0	0	0
SMILES	T cruzi inh	L major viab	PolyA inhibitor	NALP3 yeast inh	Calb FLC	NALP1 inh
Cc1ccccc1CCNCc1ccc(Br)cc1	0	0	0	0	0	0
c1ccc2c(CN3CCOCC3)c[nH]c2c1	0	-	0	0	0	0
CN1c2ccc([N+](=O)[O-])cc2CC2(C(=O)NC(=O)N(c3ccccc3)C2=O)C1c1ccccc1 (stereo unspecified)	72	58	0	0	0	0
c1ccc(CCN2CCC(N3CCN(c4ccccc4)CC3)CC2)cc1	0	95	0	0	0	0
CCCCCCn1c(=O)c(C(=O)Nc2cnccn2)c(O)c2ccccc21	0	100	0	0	0	0
COC(=O)c1ccc(CN2CCN(Cc3ccccc3)CC2)cc1	0	93	0	0	0	0
CCC1(CC)C(=O)NC(=Nc2cccc(C(F)(F)F)c2)NC1=O	0	0	0	0	0	0
O=C(c1cc(F)ccc1F)C1CCCN(Cc2ccc3nonc3c2)C1 (stereo unspecified)	0	86.5	0	0	0	0
Nc1ccc(CCN2CCCC2)cc1	0	-	0	0	0	-
O=C1NC(=O)C(CCc2ccncc2)(Cc2ccc3c(c2)OCO3)C(=O)N1CCc1ccccc1 (stereo unspecified)	0	100	0	0	0	0
CCCCn1c(O)c(/C(C)=N/NC(=O)Nc2ccccc2)c(=O)[nH]c1=O	0	-	0	0	0	0
COc1ccc(N2CCN(CCc3ccncc3)CC2)cc1	0	-	0	0	0	0
CC(=NCc1ccc2c(c1)OCO2)c1c(O)n(Cc2ccccc2)c(=O)[nH]c1=O	0	-	0	0	?	-
O=C1NC(=O)C(CCc2ccncc2)(C2CCCCC2)C(=O)N1	-	0	0	0	0	0
O=C(COc1ccccc1)N1CCN(C/C=C/c2ccccc2)CC1	0	92	0	0	0	0
Cc1nn(Cc2ccccc2Cl)c(C)c1C(=O)NC1CCCc2ccccc21 (stereo unspecified)	0	0	0	0	0	0
COc1ccc(-n2c(O)c(C(C)=NCCc3c[nH]c4ccccc34)c(=O)[nH]c2=O)cc1	0	-	0	0	0	0
COC(=O)C1=C(c2ccccc2)C[C@@H]2CC[C@H]1N2C(=O)NC1CC1	0	-	0	0	0	-
COc1ccc(CN2CCCC(C(=O)c3ccccc3SC)C2)cc1O (stereo unspecified)	0	62.7	0	0	0	0
Cc1cc(OCC(=O)NCc2ccc(S(N)(=O)=O)cc2)c2c3c(c(=O)oc2c1)CCC3	0	-	0	0	0	0
CCOC(C(=O)OCCCN(CC)CC)(c1ccccc1)c1ccccc1	0	100	0	0	0	0
CC1CN(C)C(C)(C)CC1(O)c1ccccc1 (stereo unspecified)	0	57.1	0	0	0	0
N#CSCC(=O)N1c2ccccc2CCc2ccccc21	0	96.4	0	0	0	0
Fc1ccc(C2NCCc3[nH]cnc32)cc1 (stereo unspecified)	0	0	0	0	0	0
